Assay results reported in publication PMC10353488 (Journal of medicinal chemistry, 2020).

What was measured:
[1] = tested on: E. coli K12; experiment: Broth microdilution antibacterial assay, E. coli K12; assay type: cell-based, Escherichia coli; settings: concentrations up to 256 μg/mL
[2] = tested on: C. trachomatis serovar L2; experiment: Inclusion forming units; assay type: cell-based, Chlamydia trachomatis; settings: for impact on chlamydiae (infectious progeny, IFU): added 8 h after infection, 24 h; for inhibitory activity against chlamydiae (Figure 5a): ACP1b at 50 μg/mL, 40 at 50 μg/mL and 5.20 μg/mL
[3] = Metabolic stability in human liver microsomes; assay type: in vitro ADME; settings: human liver microsomes with NADPH
[4] = tested on: S. aureus JE2; experiment: Broth microdilution antibacterial assay, S. aureus JE2; assay type: cell-based, Staphylococcus aureus; settings: concentrations up to 256 μg/mL
[5] = tested on: human keratinocyte (HaCaT) cells; experiment: Cytotoxicity assay; assay type: cell-based; settings: 50 μg/mL, 24 h
[6] = tested on: Chlamydia; settings: cited from earlier work
[7] = tested on: H. influenzae; settings: cited from earlier work
[8] = tested on: C. trachomatis; settings: cited from earlier work
[9] = cited from earlier work
[10] = tested on: N. meningitidis; settings: cited from earlier work
[11] = tested on: E. coli ClpP; settings: cited from earlier work
[12] = molecular target: recombinant ClpP1 and ClpP2 from C. trachomatis L2 (Chlamydia trachomatis serovar D, UniProt O84712+P38002); experiment: In vitro casein degradation assay, chlamydial ClpP1/ClpP2; assay type: biochemical; settings: 6 μM ClpP1 and ClpP2
Outline: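 C-terminal His6-tagged C. trachomatis L2 ClpP1 and ClpP2 (6 μM each) were purified from clpAPX-null E. coli and used without AAA+ chaperone. Enzyme was preincubated with compound or DMSO for 30 min at 32 °C in HEPES pH 7.6/KCl/MgCl2/DTT/glycerol buffer, then 20 μM FITC-casein was added. Fluorescence (ex 490/em 525 nm) was read every 3 min for 3 h. Unlabeled casein digests were run on SDS-PAGE. ≥3 runs, ≥2 protein preparations.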

[13] = tested on: ClpP; experiment: In vitro casein degradation assay without AAA+ chaperone; assay type: biochemical; settings: FITC-casein 20 μM, 32°C, 3 h
[14] = tested on: epithelial cervix adenocarcinoma (HeLa 229) cells; experiment: Cytotoxicity assay; assay type: cell-based, human; settings: 50 μg/mL, 24 h
[15] = molecular target: mouse ClpP (Mus musculus, UniProt O88696); experiment: In vitro casein degradation assay, mouse ClpP; assay type: biochemical; settings: 1 μM ClpP
mouse ClpP, sequence (O88696 53-272): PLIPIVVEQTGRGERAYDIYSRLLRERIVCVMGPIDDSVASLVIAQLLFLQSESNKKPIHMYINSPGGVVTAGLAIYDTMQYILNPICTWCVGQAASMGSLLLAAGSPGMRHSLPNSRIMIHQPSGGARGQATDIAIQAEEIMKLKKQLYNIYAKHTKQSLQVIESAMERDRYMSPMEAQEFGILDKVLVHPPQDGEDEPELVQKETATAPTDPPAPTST
Outline: (§1)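 Human or mouse ClpP ORF minus the mitochondrial localization signal was codon-optimised, C-terminally His6-tagged, and expressed and purified from clpAPX-null E. coli. 1 μM enzyme, without AAA+ chaperone, was preincubated 30 min at 32 °C with compound or DMSO in 25 mM HEPES pH 7.6 buffer before adding 20 μM FITC-casein. Fluorescence (ex 490/em 525 nm) was read every 3 min over 3 h. ≥3 runs, ≥2 protein preparations.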

[16] = molecular target: human ClpP (Homo sapiens, UniProt Q16740); experiment: In vitro casein degradation assay, human ClpP; assay type: biochemical; settings: 1 μM ClpP
human ClpP, sequence (Q16740 57-277): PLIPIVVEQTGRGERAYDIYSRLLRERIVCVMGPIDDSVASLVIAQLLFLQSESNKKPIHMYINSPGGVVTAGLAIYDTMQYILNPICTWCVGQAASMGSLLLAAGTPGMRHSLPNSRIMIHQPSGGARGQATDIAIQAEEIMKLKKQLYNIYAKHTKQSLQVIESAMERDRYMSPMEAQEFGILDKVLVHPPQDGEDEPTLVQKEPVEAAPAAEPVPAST
Outline: as §1

[17] = tested on: D. melanogaster; experiment: Toxicity; assay type: in vivo, Drosophila melanogaster; settings: 0.25, 0.5, and 1.0 mM
Outline: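 Eggs from two different crosses collected for 8 hours in culture flasks on solid agar base (5% w/v) topped with live baker's yeast plus sugar.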

[18] = molecular target: recombinant ClpP from E. coli (Escherichia coli, UniProt P0A6G7); experiment: In vitro casein degradation assay, E. coli ClpP; assay type: biochemical; settings: 1 or 0.1 (40 only) μM ClpP
recombinant ClpP from E. coli, sequence (P0A6G7 15-207): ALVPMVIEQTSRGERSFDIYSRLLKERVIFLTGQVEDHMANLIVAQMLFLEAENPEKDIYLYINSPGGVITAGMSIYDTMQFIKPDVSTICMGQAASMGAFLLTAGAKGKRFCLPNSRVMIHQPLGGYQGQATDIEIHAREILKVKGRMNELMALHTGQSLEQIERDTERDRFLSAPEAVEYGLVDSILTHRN

[19] = tested on: HEp-2 cells; experiment: Host cell morphology and viability under phase contrast microscopy; assay type: cell-based, human; settings: 100 μg/mL
Outline: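 HEp-2 cells grown in DMEM with 2% L-glutamine and 10% FBS at 37 °C, infected with C. trachomatis L2 at MOI 1. Test compound added in triplicate at 8 hpi. After 16 h (24 h total incubation), host cell morphology and viability inspected by phase contrast microscopy against untreated control cells.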

Q: Which bacterial death [1] does the source give for “1-(4-(3,4-dichlorophenyl)piperazin-1-yl)-2-((5-(trifluoromethyl)pyridin-2-yl)sulfonyl) propan-1-one [Compound 37]” here?
A: The bacterial death was “bacterial death was not observed”.

Q: What about the “impact on chlamydiae (infectious progeny, IFU)” value (“impact on chlamydiae” for short) ([2]; 50 μg/mL) of the same compound?
A: The value was “remarkable impact”.

Q: What about the “CL(int) Mean” value [3] of the same compound?
A: Its value is 111.96 uL/(min*mg protein).

Q: And the “CL(int,H) Mean” value [3]?
A: Its value is 873.80 mL/(min*kg bodywgt.).

Q: What about the “T1/2 Mean” value [3] of the same compound?
A: The value was 6.25 min.

Q: And the bacterial death [4]?
A: Its bacterial death is “bacterial death was not observed”.

Q: What about the “toxicity towards HaCaT cells” value [5] of the same compound?
A: Its value is “more tolerated”.

Q: Which results are given for 2-bromoethylamine [Compound 21]?
A: bacterial death [1]: bacterial death was not observed; bacterial death [4]: bacterial death was not observed

Q: Which “minimal chlamydicidal concentrations (MCCs)” value [6] does the source give for CC[C@H]1OC(=O)[C@H](C)[C@@H](O[C@H]2C[C@@](C)(OC)[C@@H](O)[C@H](C)O2)[C@H](C)[C@@H](O[C@@H]2O[C@H](C)C[C@H](N(C)C)[C@H]2O)[C@](C)(O)C[C@@H](C)CN(C)[C@H](C)[C@@H](O)[C@]1(C)O [Azithromycin] here?
A: Its value is 4 µg/mL.

Q: With CC(C)(C(=O)NCCSc1ccccc1Cl)S(=O)(=O)c1ccc(C(F)(F)F)cn1 [Compound 1] as the compound, how does the “antibacterial activity against H. influenzae” value [7] read?
A: Its value is 32 µg/mL.

Q: What about the “formation of infectious EBs” value [8] of the same compound?
A: The value was “drastic decrease”.

Q: And the “fold less potent than ADEP1” value [9]?
A: The value was 10-20 fold.

Q: What about the “antibacterial activity against N. meningitidis” value [10] of the same compound?
A: Its value is 64 µg/mL.

Q: Which results are given for CC(C)(C(=O)NCCCc1ccccc1)S(=O)(=O)c1ccc(C(F)(F)F)cn1 [Compound 2]?
A: antibacterial activity against H. influenzae [7]: 8 µg/mL; activation of E. coli ClpP in an enzymatic assay [11]: activate; inhibitory activity against chlamydiae (Figure 5a) [2]: good inhibitory activity; formation of infectious EBs [8]: drastic decrease; fold less potent than ADEP1 [9]: 10-20 fold; antibacterial activity against N. meningitidis [10]: 16 µg/mL

Q: With CC(C)(C(=O)NCCCc1ccccc1)S(=O)(=O)c1ccccc1 [Compound 9, 2-Methyl-N-(3-Phenylpropyl)-2-(phenylsulfonyl)propanamide] as the compound, how does the “activation of chlamydial ClpP1, ClpP2 or the ClpP1/2 dimer” value [12] read?
A: Its value is “some residual decomposition”.

Q: What about the “ClpP-dependent casein degradation in the absence of a chaperone” value (shortened to “ClpP-dependent casein degradation”) [13] of the same compound?
A: The value was “little or no degradation”.

Q: For CC(C)(C(=O)NCCCc1ccccc1)S(=O)(=O)c1ccc(C(F)(F)F)cc1 [Compound 11, 2-Methyl-N-(3-Phenylpropyl)-2-((4-(trifluoromethyl)phenyl)sulfonyl)propanamide], which bacterial death [1] is on record?
A: The bacterial death was “bacterial death was not observed”.

Q: What about the “toxicity towards HeLa 229 cells” value [14] of the same compound?
A: Its value is “presented toxicity”.

Q: What about the “impact on chlamydiae” value ([2]; 50 μg/mL) of the same compound?
A: The value was “remarkable impact”.

Q: What about the “CL(int,H) Mean” value [3] of the same compound?
A: The value was 890.58 mL/(min*kg bodywgt.).

Q: What about the “activation of mouse ClpP” value [15] of the same compound?
A: The value was “activated”.

Q: What about the bacterial death [4] of the same compound?
A: Its bacterial death is “bacterial death was not observed”.

Q: What about the “toxicity towards HaCaT cells” value [5] of the same compound?
A: Its value is “presented toxicity”.

Q: And the “activation of human ClpP” value [16]?
A: The value was “activated”.

Q: And the “activation of chlamydial ClpP1, ClpP2 or the ClpP1/2 dimer” value [12]?
A: The value was “some residual decomposition”.

Q: And the “toxicity against D. melanogaster (survival rate)” value (“toxicity against D. melanogaster” below) [17]?
A: The value was “did not show toxicity”.

Q: What about the “ClpP-dependent casein degradation” value [13] of the same compound?
A: The value was “enabled some species of ClpP to degrade casein”.

Q: For CC(C)(C(=O)NCCSc1ccccc1Cl)S(=O)(=O)c1ccccc1 [Compound 16, N-(2-((2-chlorophenyl)thio)ethyl)-2-methyl-2-(phenylsulfonyl)propanamide], which “ClpP-dependent casein degradation” value [13] is on record?
A: Its value is “little or no degradation”.

Q: With CC(C)(C(=O)NCCSc1ccc(Cl)cc1)S(=O)(=O)c1ccccc1 [Compound 17, N-(2-((4-Chlorophenyl)thio)ethyl)-2-methyl-2-(phenylsulfonyl)propanamide] as the compound, how does the “ClpP-dependent casein degradation” value [13] read?
A: The value was “little or no degradation”.

Q: Which “toxicity against D. melanogaster” value [17] does the source give for CC(C)(C(=O)NCCSc1ccc(Cl)cc1)S(=O)(=O)c1ccc(C(F)(F)F)cn1 [Compound 20] here?
A: Its value is “did not show toxicity”.

Q: With CC(C)(C(=O)NCCOc1ccccc1)S(=O)(=O)c1ccc(C(F)(F)F)cc1 [Compound 24, 2-Methyl-N-(2-Phenoxyethyl)-2-))4-(trifluoromethyl)phenyl(sulfonyl(propenamide] as the compound, how does the “impact on chlamydiae” value ([2]; 50 μg/mL) read?
A: The value was “remarkable impact”.

Q: What about the “CL(int,H) Mean” value [3] of the same compound?
A: Its value is 1840.91 mL/(min*kg bodywgt.).

Q: What about the “toxicity towards HaCaT cells” value [5] of the same compound?
A: Its value is “more tolerated”.

Q: And the “toxicity against D. melanogaster” value [17]?
A: Its value is “did not show toxicity”.

Q: What does the source list for CC(C)(C(=O)NCCOc1ccccc1)S(=O)(=O)c1ccc(C(F)(F)F)cn1 [Compound 25, 2-Methyl-N-(2-Phenoxyethyl)-2-))5-(trifluoromethyl)pyridin-2-yl(sulfonyl(propenamide]?
A: bacterial death [1]: bacterial death was not observed; impact on chlamydiae (infectious progeny, IFU) ([2]; 50 μg/mL): remarkable impact; CL(int,H) Mean [3]: 1461.60 mL/(min*kg bodywgt.); bacterial death [4]: bacterial death was not observed

Q: For CC(C)(C(=O)NCCOc1ccccc1Cl)S(=O)(=O)c1ccccc1 [Compound 26, N-(2-(2-Chlorophenoxy)ethyl)-2-methyl-2-(Phenylsulfonyl)propanamide], which “toxicity against D. melanogaster” value [17] is on record?
A: The value was “did not show toxicity”.

Q: With CC(C)(C(=O)NCCOc1ccccc1Cl)S(=O)(=O)c1ccc(C(F)(F)F)cn1 [Compound 28, N-(2-(2-Chlorophenoxy)ethyl)-2-methyl-2-((5-(trifluoromethyl)pyridin-2-yl)sulfonyl) propanamide] as the compound, how does the bacterial death [1] read?
A: Its bacterial death is “bacterial death was not observed”.

Q: What about the bacterial death [4] of the same compound?
A: Its bacterial death is “bacterial death was not observed”.

Q: For Cc1ccccc1N1CCN(C(=O)C(C)(C)S(=O)(=O)c2ccc(C(F)(F)F)cn2)CC1 [Compound 35, 2-methyl-1-(4-(o-tolyl)piperazin-1-yl)-2-((5-(trifluoromethyl)pyridin-2-yl)sulfonyl)propan-1-one], which bacterial death [1] is on record?
A: Its bacterial death is “bacterial death was not observed”.

Q: And the “impact on chlamydiae” value ([2]; 50 μg/mL)?
A: Its value is “remarkable impact”.

Q: What about the bacterial death [4] of the same compound?
A: The bacterial death was “bacterial death was not observed”.

Q: Which results are given for CC(C)(C(=O)N1CCN(Cc2ccc(Cl)cc2)CC1)S(=O)(=O)c1ccc(C(F)(F)F)cn1 [Compound 40, 2-methyl-1-(4-(4-Chlorobenzyl)piperazin-1-yl)-2-((5-(trifluoromethyl)pyridin-2-yl)sulfonyl) propan-1-one]?
A: activation of E. coli ClpP [18]: strong activator; bacterial death [1]: bacterial death was not observed; toxicity towards HeLa 229 cells [14]: not toxic; inclusion yields lower than the untreated cells ([2]; 12.5 μg/mL): around 60%; impact on chlamydiae (infectious progeny, IFU) ([2]; 50 μg/mL): remarkable impact; mechanism of action (bacteriostatic or bactericidal) ([2]; 50 μg/mL, washout experiment): bacteriostatic; activity compared with penicillin ([2]; 40 at 50 μg/mL, penicillin at 5 U/mL ~ 3 μg/mL): on par with penicillin; activity compared with spectinomycin ([2]; 40 at 50 μg/mL, spectinomycin at 128 μg/mL): superior activity than spectinomycin; inhibitory activity against chlamydiae (Figure 5a) [2]: good inhibitory activity; activation of mouse ClpP [15]: did not activate; bacterial death [4]: bacterial death was not observed; cell toxicity to host cells [19]: did not observe cell toxicity; activation of human ClpP [16]: did not activate; toxicity against D. melanogaster (survival rate) [17]: did not show toxicity; ClpP-dependent casein degradation in the absence of a chaperone [13]: enabled some species of ClpP to degrade casein

Q: Which “impact on chlamydiae” value ([2]; 50 μg/mL) does the source give for CC(C)(C(=O)N1CCN(Cc2cccc(Cl)c2)CC1)S(=O)(=O)c1ccc(C(F)(F)F)cn1 [Compound 41, 2-methyl-1-(4-(3-chlorobenzyl)piperazin-1-yl)-2-((5-(trifluoromethyl)pyridin-2-yl)sulfonyl) propan-1-one] here?
A: The value was “remarkable impact”.

Q: And the “toxicity against D. melanogaster” value [17]?
A: The value was “did not show toxicity”.

Q: Which results are given for Cc1ccc(CN2CCN(C(=O)C(C)(C)S(=O)(=O)c3ccc(C(F)(F)F)cn3)CC2)cc1 [Compound 42, 2-methyl-1-(4-(4-methylbenzyl)piperazin-1-yl)-2-((5-(trifluoromethyl)pyridin-2-yl)sulfonyl) propan-1-one]?
A: bacterial death [1]: bacterial death was not observed; bacterial death [4]: bacterial death was not observed; toxicity towards HaCaT cells [5]: more tolerated

Q: Which “minimal chlamydicidal concentrations (MCCs)” value [6] does the source give for C[C@H]1c2cccc(O)c2C(=O)C2=C(O)[C@]3(O)C(=O)C(C(N)=O)=C(O)[C@@H](N(C)C)[C@@H]3[C@@H](O)[C@@H]21.O [Doxycycline] here?
A: Its value is 1 µg/mL.
